Screening results from PubChem.
INS promoter act: TRM-6 insulin promoter activation | AID 1296 | activation, % at 2 µM | TRM-6 cells (human fetal islet line), insulin promoter eGFP reporter, imaging; plate-scaled: unstimulated 0, stimulated control 100 | actives 0.81% (n = 130,000);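 active means activation at 2 µM above a set limit, confirmed on inspection of the cell images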;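 further: share of cells whose green reporter signal exceeds an intensity cutoff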
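Test system: TRM-6 insulin promoter–eGFP reporter cells / Quantity: 1,000 cells per well / Reagent: tamoxifen inducer, 0.75 µM, in seeding medium / Compound dosing: 2 µM final, single concentration / Schedule: overnight tamoxifen, then two-day compound incubation at 37 °C / Measured by: automated fluorescence imaging of paraformaldehyde-fixed, Hoechst-counterstained cells, green channel / Read-out: percent activation from GFP-positive cell fraction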
Each line names hits and unclear results; the compound was inactive in the other large screens. The full list was thinned out, with hits kept by preference.

O=C(CNS(=O)(=O)c1cccs1)N1CCC2(CC1)OCCO2	none
CC1(C)C2CC=C(CN3CCC(O)CC3)C1C2 (stereo unspecified)	none
COc1ccc(N=Cc2c(O)n(-c3ccc(C)cc3)c(=O)[nH]c2=O)cc1	none
CN(C)CCCN=Cc1c(O)n(CCc2ccccc2)c(=O)[nH]c1=O	none
O=C(c1ccc(N2CC3CC(C2)c2cccc(=O)n2C3)c([N+](=O)[O-])c1)N1CCCCC1 (stereo unspecified)	none
CCP(=S)(CC)c1ccc(N(C)C)cc1	INS promoter act 396
O=C1C2CCN(CC2)C1Cc1ccc(OCCOc2ccccc2)cc1 (stereo unspecified)	none
CN1C(=O)N(C)C(=O)C2(Cc3c(ccc4ccccc34)N(C)C2)C1=O	INS promoter act 129
COc1c(C)cc(C(=O)C2CCCN(Cc3ccccn3)C2)cc1C (stereo unspecified)	INS promoter act 319
O=C(O)C1C2CCC(O2)C1C(=O)NC1CCCCC1 (stereo unspecified)	none
Cc1ccc(CS(=O)(=O)CCC(=O)N2CCC3(CC2)OCCO3)cc1	none
O=C(NCc1ccc(C(=O)N2CCC3(CC2)OCCO3)cc1)c1cccc(Br)c1	INS promoter act 227
O=C(COc1ccc(Cl)cc1)N1CCN(Cc2ccc([N+](=O)[O-])cc2)CC1	none
CCC(C)NC(=O)CN1C(=O)CN=C(c2ccccc2)c2ccccc21 (stereo unspecified)	none
CSc1ccc(C(=O)C2CCCN(Cc3cc4ccccc4[nH]3)C2)cc1 (stereo unspecified)	none
Cc1ccc(S(=O)(=O)CC(C)(O)C(=O)Nc2cccc(C(F)(F)F)c2)cc1 (stereo unspecified)	INS promoter act 212
CCN(CC)c1ccc(N=Cc2c(O)n(-c3cc(OC)ccc3OC)c(=O)[nH]c2=O)cc1	INS promoter act 650
CCC(CC)NC1CCCCC1OC (stereo unspecified)	none
O=C(c1cccnc1)c1cc2ccccc2[nH]1	none
CN1/C(=C\C=C2C(=O)NC(=O)NC2=O)C(C)(C)c2ccccc21	none
c1ccc2[nH]c(CCNC3CCCCC3)nc2c1	none
COC(=O)CC1NC2CCCCC2NC1=O (stereo unspecified)	none
COC(=NC1CCCC1)C(O)c1c[nH]c2ccccc12 (stereo unspecified)	INS promoter act 667
CCC1CCCCN1P(=O)(c1ccc(C)o1)C(C)(C)C (stereo unspecified)	none
CSc1ncc(Cl)c(C(=O)O)n1 (tested in a mixture with another compound)	none
Cc1c(N=Cc2c(O)n(CCc3ccc(F)cc3)c(=O)[nH]c2=O)c(=O)n(-c2ccccc2)n1C	INS promoter act 400
CN(C)c1nc(OCCNC(=O)COc2ccc(Cl)cc2Cl)nc(N2CCCCC2)n1	none
Nc1ccc(Cl)cc1C(=O)c1ccccc1Cl	INS promoter act 433
CCOC(=O)[C@]1(C#N)[C@@H]2C=CC(C(C)=O)=CN2[C@@H](C(N)=O)[C@@H]1c1ccsc1	none
CC(C)n1cc(C(=O)N(CC(=O)NC(C)(C)C)Cc2ccccc2)cn1	none
Cc1ccc(Cn2nc(C)c(C=O)c2Cl)cc1	none
COc1ccccc1Cn1c(SCC#N)nc2cc(C(=O)N3CCC4(CC3)OCCO4)ccc2c1=O	none
CC1CCC[C@H](O)CCCCCc2cc(O)cc(O)c2C(=O)O1 (stereo partly specified)	none
CN1CCN(c2nccc3c2ncn3C)CC1	none
OC(CNC1CCCCC1)C(F)(F)F (stereo unspecified)	none
CCN(CC)c1ccc(/C=N/c2sc3c(c2C#N)C2CCN3CC2)c(O)c1	INS promoter act 285
Cc1ccc(Cc2c(C)nc3nc(SCC(=O)N4CCC5(CC4)OCCO5)nn3c2C)cc1	INS promoter act 125
CCOC(=O)c1ccc(N=Cc2c(O)n(-c3ccccc3F)c(=S)[nH]c2=O)cc1	none
COc1ccc(OC)c(N2Cc3ccccc3C2=N)c1	none
CC(C)CCC1(CN2CCCC2=O)C(=O)NC(=O)NC1=O	none
OC(CCNCCc1c[nH]c2ccccc12)C(F)(F)F (stereo unspecified)	none
O=C(c1ccc2c(c1)OCO2)C1CCCN(Cc2ccccn2)C1 (stereo unspecified)	none
O=C(c1cc(-c2ccccc2)on1)N1CCC2(CC1)OCCO2	none
CC12CN3CC(C)(CN(C1)C31CCOCC1)C2=O	none
O=C(Cc1ccccc1)OC(COCc1ccccc1)CN1CCOCC1 (stereo unspecified)	none
Cc1cc2ccccc2c(=O)n1CC(=O)NCC(=O)N1CCC2(CC1)OCCO2	none
Cc1ccc(C2=NC(C)(C)N3C2C3c2ccc([N+](=O)[O-])cc2)cc1 (stereo unspecified)	none
O=C(N/N=C\C1C(=O)NC(=S)N(c2ccccc2)C1=O)c1ccc(O)cc1 (stereo unspecified)	none
C=CCC1(CN2CCCCCC2=O)C(=O)NC(=O)NC1=O	none
CN(C)c1cccc2c(C#N)ccc(N(C)C)c12	none
CCCNc1nc(OC)nc(N2CC3CC(C2)c2cccc(=O)n2C3)n1 (stereo unspecified)	none
CC1CCC/C=C/C2CC(O)CC2C(O)/C=C/C(=O)O1 (stereo unspecified)	INS promoter act 228
CCCCOC(=O)C1=C(N)OC2=C(C(=O)CCC2)[C@]12C(=O)N(C)c1ccccc12	none
CCOC(=O)c1ccc(N2C(=O)CC(N3CCC(C#N)(c4ccccc4)CC3)C2=O)cc1 (stereo unspecified)	none
O=C(COc1ccccc1F)N1CCN(CCN2C(=O)c3cccc4cccc(c34)C2=O)CC1	none
O=C(CCC(=O)N1CCC2(CC1)OCCO2)Nc1nnc(C(F)(F)F)s1	none
CC(=O)c1cccc(OCC(O)CN2CC=C(c3ccccc3)CC2)c1 (stereo unspecified)	none
CC(=Nc1c(C)n(C)n(-c2ccccc2)c1=O)c1c(O)n(Cc2ccccc2)c(=O)[nH]c1=O	none
Nc1ccc2c(c1)oc1ccccc12	none
CCOC(=O)N1CCN(C(C)C(=O)c2c[nH]c3ccccc23)CC1 (stereo unspecified)	none
O=C(C1CC(c2ccc(Cl)c(Cl)c2)=NO1)N1CCC2(CC1)OCCO2 (stereo unspecified)	none
Cc1ccc(S(=O)(=O)NC(Cc2cnc[nH]2)C(=O)O)cc1 (stereo unspecified)	none
CN1CCC(C)(O)C2CCCCC21 (stereo unspecified)	none
O=C(C1CC(=O)N(C2CCCCCCC2)C1)N1CCC2(CC1)OCCO2 (stereo unspecified)	none
Nc1ccc(C2(c3ccc(N)cc3)CN3CCC2CC3)cc1	none
CC(C)OC(=O)Nc1ccc(N=C(N)N[N+](=O)[O-])cc1	none
O=[N+]([O-])[N-][n+]1cnn(Cc2ccc(Cl)cc2)c1	INS promoter act 141
Cc1c(C(=O)N2CCC3(CC2)OCCO3)sc2ncnc(N3CCN(c4ccccn4)CC3)c12	none
Cc1ccc2c(c1)N(CCC(=O)N1CCC3(CC1)OCCO3)C(=O)CO2	none
CN1/C(=C\C=C\C2=[N+](C)c3ccc4ccccc4c3C2(C)C)C(C)(C)c2ccccc21	INS promoter act 151
